The values below come from the M2OR odorant receptor database.
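Further: active if original authors judged signal statistically different from baseline.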

One assay deals with T1, UniProt Q8VGC6.
T1 sequence (whole entry): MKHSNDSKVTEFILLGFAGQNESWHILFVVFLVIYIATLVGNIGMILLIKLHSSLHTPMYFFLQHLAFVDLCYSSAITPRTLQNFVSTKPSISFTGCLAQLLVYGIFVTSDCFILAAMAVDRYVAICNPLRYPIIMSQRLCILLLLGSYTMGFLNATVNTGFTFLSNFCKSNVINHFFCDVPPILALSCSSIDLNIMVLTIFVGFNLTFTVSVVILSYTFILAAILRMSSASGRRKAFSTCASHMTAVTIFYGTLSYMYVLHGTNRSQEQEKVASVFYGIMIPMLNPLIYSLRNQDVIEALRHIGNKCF
Conditions: stereoisomer not certain. The gist of the method:
(§1)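 Each receptor–molecule pair is labelled responsive or non-responsive (inactive) according to whether the original authors judged the measured signal statistically different from baseline. The data were taken from the main text and supplementary material of published papers and checked for typos and inconsistencies. Assay methods differed by source, with transient luciferase assays in mammalian cell lines being common.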
Consider `Cc1ccc(C(C)C)c(O)c1`, for which the “odorant receptor agonist call” value was “inactive”.
Same read-out and setting: the entry for `CCc1occc(=O)c1O` is “inactive”; for `CCCCCCCCOC=O` it is “inactive”.
The same measure, in the same setting: the entry for `CCCCCC(=Cc1ccccc1)C(OC)OC` is “inactive”; for `C=C(CC)CCCC(C)(C)O` it is “inactive”.
With `CCC(C)c1nccnc1OC` (stereo unspecified), the “odorant receptor agonist call” value was “inactive”.
The same measure, in the same setting: next, `CCCO`: “inactive”.
With `CCCCCC(C=O)=Cc1ccccc1`, the “odorant receptor agonist call” value is “inactive”.
For the compound `CC1CC=CCCCCCCCCCC(=O)C1` (stereo unspecified), the “odorant receptor agonist call” value was “inactive”.
Consider `CC(=O)C=CC1=C(C)CCCC1(C)C`, for which the “odorant receptor agonist call” value was “inactive”.
The same measure, in the same setting: next, `CC=Cc1ccc(OC)cc1`: “inactive”; `c1ccc2ncccc2c1`: “inactive”; `CSSSC`: “inactive”.
The same measure, in the same setting: the entry for `CC=CC(=O)C1=C(C)CCCC1(C)C` is “inactive”; for `CCCCCCC=CC=O` it is “inactive”.
Same read-out and setting: the entry for `C=C(C)C1CCC2(C)OC2C1` (stereo unspecified) is “inactive”; for `CCOC(=O)C(C)CC` (stereo unspecified) it is “inactive”.
Take `CCSSCC`: the “odorant receptor agonist call” value was “inactive”.
On to `O=C([O-])CCCCCCC(=O)[O-].[H+].[H+]`, for which the “odorant receptor agonist call” value was “inactive”.
Regarding `CC1(C)CC(=O)CC(=O)C1`, the “odorant receptor agonist call” value was “inactive”.
Same read-out and setting: next, `OCCCCCCCCCO`: “inactive”.
On the same count and under the same terms, the entry for `C1CCOC1` is “inactive”; for `CCCCC=O` it is “inactive”; for `O=C(O)CCCCCCCCC(=O)O` it is “inactive”.
Same read-out and setting: the entry for `C1CCOCC1` is “inactive”; for `C=CC(=C)CCC=C(C)C` it is “inactive”.
As to `Cc1ccccc1OC(=O)C(C)C`, the “odorant receptor agonist call” value was “inactive”.
Same read-out and setting: the entry for `CSSCc1ccco1` is “inactive”; for `C=C(C)C1CCC(C)C(O)C1` (stereo unspecified) it is “inactive”; for `CCC(C)O` (stereo unspecified) it is “inactive”.
Turning to `C=CC(=C)CCC=C(C)CCC=C(C)C`, the “odorant receptor agonist call” value is “inactive”.
On to `O=C(O)C1CCC1`, for which the “odorant receptor agonist call” value is “inactive”.
On the same count and under the same terms, the entry for `Cc1c(C)c(C)c(C=O)c(C)c1C` is “inactive”.
Still for that read-out and setting: next, `CCCCCCCCC=CC=O`: “inactive”; `O=C(O)CCCCCBr`: “inactive”; `COc1cnccn1`: “inactive”.
Regarding `CCCCCCC(C=O)=Cc1ccccc1`, the “odorant receptor agonist call” value is “inactive”.

The target of another assay is T2, UniProt Q8VGJ3.
T2 sequence (whole entry): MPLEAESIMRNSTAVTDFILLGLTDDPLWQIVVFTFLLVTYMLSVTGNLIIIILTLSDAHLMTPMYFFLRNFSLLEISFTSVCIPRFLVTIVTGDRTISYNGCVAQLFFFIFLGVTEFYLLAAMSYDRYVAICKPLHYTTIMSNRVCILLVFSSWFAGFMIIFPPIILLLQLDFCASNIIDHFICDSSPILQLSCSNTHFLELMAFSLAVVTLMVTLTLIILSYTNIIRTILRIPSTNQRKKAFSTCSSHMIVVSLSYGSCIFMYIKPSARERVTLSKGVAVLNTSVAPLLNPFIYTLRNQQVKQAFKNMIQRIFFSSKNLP
The settings on record: stereoisomer not certain. The gist of the method: as §1
Consider `Cc1ccc(C(C)C)c(O)c1`, for which the “odorant receptor agonist call” value was “inactive”.
Same read-out and setting: the entry for `CCc1occc(=O)c1O` is “inactive”.
As for `CCCCCCCCOC=O`, the “odorant receptor agonist call” value was “inactive”.
Still for that read-out and setting: the entry for `CCCCCC(=Cc1ccccc1)C(OC)OC` is “inactive”.
Turning to `C=C(CC)CCCC(C)(C)O`, the “odorant receptor agonist call” value is “inactive”.
In the case of `CCC(C)c1nccnc1OC` (stereo unspecified), the “odorant receptor agonist call” value was “inactive”.
Consider `CCCO`, for which the “odorant receptor agonist call” value is “inactive”.
`CCCCCC(C=O)=Cc1ccccc1`: the “odorant receptor agonist call” value was “inactive”.
As to `CC1CC=CCCCCCCCCCC(=O)C1` (stereo unspecified), the “odorant receptor agonist call” value was “inactive”.
On the same count and under the same terms, next, `CC(=O)C=CC1=C(C)CCCC1(C)C`: “inactive”; `CC=Cc1ccc(OC)cc1`: “inactive”; `c1ccc2ncccc2c1`: “inactive”.
With `CSSSC`, the “odorant receptor agonist call” value is “inactive”.
The same measure, in the same setting: the entry for `CC=CC(=O)C1=C(C)CCCC1(C)C` is “inactive”; for `CCCCCCC=CC=O` it is “inactive”.
Still for that read-out and setting: next, `C=C(C)C1CCC2(C)OC2C1` (stereo unspecified): “inactive”.
Still for that read-out and setting: next, `CCOC(=O)C(C)CC` (stereo unspecified): “inactive”; `CCSSCC`: “inactive”.
For the compound `O=C([O-])CCCCCCC(=O)[O-].[H+].[H+]`, the “odorant receptor agonist call” value is “inactive”.
As for `CC1(C)CC(=O)CC(=O)C1`, the “odorant receptor agonist call” value was “inactive”.
On the same count and under the same terms, the entry for `OCCCCCCCCCO` is “inactive”; for `C1CCOC1` it is “inactive”; for `CCCCC=O` it is “inactive”.
`O=C(O)CCCCCCCCC(=O)O`: the “odorant receptor agonist call” value is “inactive”.
Regarding `C1CCOCC1`, the “odorant receptor agonist call” value is “inactive”.
For `C=CC(=C)CCC=C(C)C`, the “odorant receptor agonist call” value is “inactive”.
Still for that read-out and setting: next, `Cc1ccccc1OC(=O)C(C)C`: “inactive”; `CSSCc1ccco1`: “inactive”.
The same measure, in the same setting: the entry for `C=C(C)C1CCC(C)C(O)C1` (stereo unspecified) is “inactive”.
The same measure, in the same setting: next, `CCC(C)O` (stereo unspecified): “inactive”; `C=CC(=C)CCC=C(C)CCC=C(C)C`: “inactive”.
For the compound `O=C(O)C1CCC1`, the “odorant receptor agonist call” value is “inactive”.
The same measure, in the same setting: the entry for `Cc1c(C)c(C)c(C=O)c(C)c1C` is “inactive”.
The same measure, in the same setting: the entry for `CCCCCCCCC=CC=O` is “inactive”; for `O=C(O)CCCCCBr` it is “inactive”; for `COc1cnccn1` it is “inactive”.
On the same count and under the same terms, the entry for `CCCCCCC(C=O)=Cc1ccccc1` is “inactive”.

The target of a further assay is T3, UniProt Q8VGL0.
T3 sequence (whole entry): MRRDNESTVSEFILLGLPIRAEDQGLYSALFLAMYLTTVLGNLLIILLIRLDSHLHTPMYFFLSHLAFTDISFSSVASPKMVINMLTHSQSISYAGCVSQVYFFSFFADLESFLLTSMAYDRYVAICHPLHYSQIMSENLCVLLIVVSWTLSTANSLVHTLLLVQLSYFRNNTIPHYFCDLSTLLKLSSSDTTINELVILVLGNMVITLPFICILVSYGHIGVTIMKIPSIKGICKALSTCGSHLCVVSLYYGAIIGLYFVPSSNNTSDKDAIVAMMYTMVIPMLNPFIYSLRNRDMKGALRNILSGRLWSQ
Conditions: stereoisomer not certain. An outline of the steps: as §1
Turning to `Cc1ccc(C(C)C)c(O)c1`, the “odorant receptor agonist call” value was “inactive”.
The same measure, in the same setting: next, `CCc1occc(=O)c1O`: “inactive”.
With `CCCCCCCCOC=O`, the “odorant receptor agonist call” value was “inactive”.
`CCCCCC(=Cc1ccccc1)C(OC)OC`: the “odorant receptor agonist call” value was “inactive”.
In the case of `C=C(CC)CCCC(C)(C)O`, the “odorant receptor agonist call” value is “inactive”.
`CCC(C)c1nccnc1OC` (stereo unspecified): the “odorant receptor agonist call” value is “inactive”.
`CCCO`: the “odorant receptor agonist call” value is “inactive”.
Take `CCCCCC(C=O)=Cc1ccccc1`: the “odorant receptor agonist call” value is “inactive”.
Still for that read-out and setting: the entry for `CC1CC=CCCCCCCCCCC(=O)C1` (stereo unspecified) is “inactive”; for `CC(=O)C=CC1=C(C)CCCC1(C)C` it is “inactive”; for `CC=Cc1ccc(OC)cc1` it is “inactive”.
As for `c1ccc2ncccc2c1`, the “odorant receptor agonist call” value was “inactive”.
For `CSSSC`, the “odorant receptor agonist call” value is “inactive”.
On the same count and under the same terms, next, `CC=CC(=O)C1=C(C)CCCC1(C)C`: “inactive”; `CCCCCCC=CC=O`: “inactive”.
Regarding `C=C(C)C1CCC2(C)OC2C1` (stereo unspecified), the “odorant receptor agonist call” value is “inactive”.
Same read-out and setting: next, `CCOC(=O)C(C)CC` (stereo unspecified): “inactive”; `CCSSCC`: “inactive”; `O=C([O-])CCCCCCC(=O)[O-].[H+].[H+]`: “inactive”.
Same read-out and setting: next, `CC1(C)CC(=O)CC(=O)C1`: “inactive”; `OCCCCCCCCCO`: “inactive”; `C1CCOC1`: “inactive”.
Turning to `CCCCC=O`, the “odorant receptor agonist call” value was “inactive”.
Turning to `O=C(O)CCCCCCCCC(=O)O`, the “odorant receptor agonist call” value was “inactive”.
The same measure, in the same setting: the entry for `C1CCOCC1` is “inactive”.
In the case of `C=CC(=C)CCC=C(C)C`, the “odorant receptor agonist call” value is “inactive”.
On the same count and under the same terms, the entry for `Cc1ccccc1OC(=O)C(C)C` is “inactive”; for `CSSCc1ccco1` it is “inactive”; for `C=C(C)C1CCC(C)C(O)C1` (stereo unspecified) it is “active”.
Same read-out and setting: the entry for `CCC(C)O` (stereo unspecified) is “inactive”; for `C=CC(=C)CCC=C(C)CCC=C(C)C` it is “inactive”.
On the same count and under the same terms, the entry for `O=C(O)C1CCC1` is “inactive”; for `Cc1c(C)c(C)c(C=O)c(C)c1C` it is “inactive”.
Consider `CCCCCCCCC=CC=O`, for which the “odorant receptor agonist call” value is “inactive”.
With `O=C(O)CCCCCBr`, the “odorant receptor agonist call” value was “inactive”.
Still for that read-out and setting: the entry for `COc1cnccn1` is “inactive”; for `CCCCCCC(C=O)=Cc1ccccc1` it is “inactive”.
